The target in series [1] is Cyclin-dependent kinase 9 (Homo sapiens, UniProt P50750). Put plainly: Inhibition of CDK9 in human HL60 cells assessed as decrease in phosphorylation at Thr 186 residues up to 3 uM after 2 hrs by immunoblotting analysis. Type of series: cell-based.
A further series has as its system MV4-11. Put plainly: Induction of apoptosis in human MV4-11 cells assessed as decrease in MCL-1 level after 2 hrs by immunoblotting analysis. Type of series: functional, cell-based.
Series [2] is described as follows: AUC (0 to t) in Sprague-Dawley rat at 3 mg/kg, iv by LC-MS/MS analysis. Type of series: ADME, organism-based. Conditions: in vivo. The method in brief: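 Non-compartmental PK. Male SD rats 190-210 g, mice and beagle dogs acclimatized one week, fasted 12 h with water, split into iv and po groups (mice 48, rats 6, dogs 6). iv 3/3/2 mg/kg (mice/rats/dogs); po 10/20/10 mg/kg; vehicle DMSO in 5% glucose water. Blood at 2 or 5 to 720 min; plasma protein-precipitated with methanol, caffeine internal standard, LC-MS/MS.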

Series [3] deals with Tyrosine-protein kinase ABL1 (Homo sapiens) (UniProt P00519). Description: Binding affinity to wild-type human non-phosphorylated ABL1 (S229 to K512 residues) expressed in mammalian expression system assessed as remaining unbound target protein level at 1000 nM by Kinomescan method relative to control. A digest of the protocol:
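Profiled in a KINOMEscan binding panel with the inhibitor at a single concentration of 1 μM. Binding to each kinase was read out as percent of control, relative to a DMSO control. Strong binders were defined as those with a percent control value below 1.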

Series [4] concerns the target Cytoplasmic tyrosine-protein kinase BMX (Homo sapiens) (UniProt P51813). Put plainly: Binding affinity to wild-type human full length BMX (M1 to H675 residues) expressed in bacterial expression system assessed as remaining unbound target protein level at 1000 nM by Kinomescan method relative to control. The method in brief:
(§1)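 Single-point competition binding screen across a panel of 468 kinases and mutants, with the inhibitor at 1 μM. Binding is read out as percent of a DMSO control, and targets below 1 percent control were classed as strong binders.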

Series [5] has as its target Calcium/calmodulin-dependent protein kinase type 1 (Homo sapiens) (UniProt Q14012). Description: Binding affinity to wild-type human full length CAMK1 (M1 to L370 residues) expressed in bacterial expression system assessed as remaining unbound target protein level at 1000 nM by Kinomescan method relative to control. A digest of the protocol: as §1
Series [6] deals with Casein kinase I isoform alpha (Homo sapiens) (UniProt P48729). Description: Binding affinity to wild-type human partial length CSNK1A1 (M1 to L450 residues) expressed in mammalian expression system assessed as remaining unbound target protein level at 1000 nM by Kinomescan method relative to control. A digest of the protocol:
(§2)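 KINOMEscan competition binding profile across a panel of 468 kinases and mutants, with the inhibitor tested at a single concentration of 1 μM. Binding is reported as percent of control, meaning signal relative to a DMSO control.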

Series [7] concerns the target Discoidin domain-containing receptor 2 (Homo sapiens) (UniProt Q16832). Description: Binding affinity to wild-type human partial length DDR2 (V555 to E855 residues) expressed in mammalian expression system assessed as remaining unbound target protein level at 1000 nM by Kinomescan method relative to control.
Series [8] has as its target Eukaryotic translation initiation factor 2-alpha kinase 1 (Homo sapiens) (UniProt Q9BQI3). Put plainly: Binding affinity to wild-type human partial length EIF2AK1 (Q147 to E603 residues) expressed in mammalian expression system assessed as remaining unbound target protein level at 1000 nM by Kinomescan method relative to control.
Series [9] has as its target Ephrin type-B receptor 6 (Homo sapiens) (UniProt O15197). Put plainly: Binding affinity to wild-type human partial length EPHB6 (Q634 to P948 residues) expressed in mammalian expression system assessed as remaining unbound target protein level at 1000 nM by Kinomescan method relative to control.
The subject of series [10] is Receptor-type tyrosine-protein kinase FLT3 (Homo sapiens), P36888 [D835Y]. Put plainly: Binding affinity to human partial length FLT3 D835Y mutant (Q580 to Y969 residues) expressed in bacterial expression system assessed as remaining unbound target protein level at 1000 nM by Kinomescan method relative to control. A digest of the protocol: (§3)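 KINOMEscan competition-binding profiling across the panel of 468 kinases and mutants, with inhibitor tested at 1 μM. Binding is expressed as percent of control, with DMSO as the reference control.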

In series [11] the test system is Receptor-type tyrosine-protein kinase FLT3 (Homo sapiens), P36888 [R834Q]. Description: Binding affinity to human partial length FLT3 R834Q mutant (V592 to Y969 residues) expressed in mammalian expression system assessed as remaining unbound target protein level at 1000 nM by Kinomescan method relative to control. A digest of the protocol:
as §3

In series [12] the test system is eIF-2-alpha kinase GCN2 (Homo sapiens), Q9P2K8 [S808G]. Put plainly: Binding affinity to wild-type human partial length GCN2 kinase domain 2 (R585 to T1018 residues) S808G mutant expressed in bacterial expression system assessed as remaining unbound target protein level at 1000 nM by Kinomescan method relative to control.
In series [13] the target is Tyrosine-protein kinase JAK1 (Homo sapiens) (UniProt P23458). Put plainly: Binding affinity to wild-type human partial length JAK1 JH2 pseudokinase domain (R537 to D855 residues) expressed in mammalian expression system assessed as remaining unbound target protein level at 1000 nM by Kinomescan method relative to control. The method in brief:
(§4)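 KINOMEscan binding panel of 468 kinases/mutants. Inhibitor was tested at a single concentration of 1 μM. Binding is reported as percent of control, defined relative to a DMSO control.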

Series [14] has as its system Mast/stem cell growth factor receptor Kit (Homo sapiens), P10721 [D816H]. Put plainly: Binding affinity to human partial length KIT D816H mutant (I571 to D952 residues) expressed in mammalian expression system assessed as remaining unbound target protein level at 1000 nM by Kinomescan method relative to control. A digest of the protocol:
as §3

Series [15] deals with Mitogen-activated protein kinase kinase kinase kinase 2 (Homo sapiens) (UniProt Q12851). Put plainly: Binding affinity to wild-type human partial length MAP4K2 (M1 to G318 residues) expressed in mammalian expression system assessed as remaining unbound target protein level at 1000 nM by Kinomescan method relative to control. A digest of the protocol: as §4
Mitogen-activated protein kinase kinase kinase kinase 2 (Homo sapiens), sequence (Q12851 whole entry, the tested form may be a part): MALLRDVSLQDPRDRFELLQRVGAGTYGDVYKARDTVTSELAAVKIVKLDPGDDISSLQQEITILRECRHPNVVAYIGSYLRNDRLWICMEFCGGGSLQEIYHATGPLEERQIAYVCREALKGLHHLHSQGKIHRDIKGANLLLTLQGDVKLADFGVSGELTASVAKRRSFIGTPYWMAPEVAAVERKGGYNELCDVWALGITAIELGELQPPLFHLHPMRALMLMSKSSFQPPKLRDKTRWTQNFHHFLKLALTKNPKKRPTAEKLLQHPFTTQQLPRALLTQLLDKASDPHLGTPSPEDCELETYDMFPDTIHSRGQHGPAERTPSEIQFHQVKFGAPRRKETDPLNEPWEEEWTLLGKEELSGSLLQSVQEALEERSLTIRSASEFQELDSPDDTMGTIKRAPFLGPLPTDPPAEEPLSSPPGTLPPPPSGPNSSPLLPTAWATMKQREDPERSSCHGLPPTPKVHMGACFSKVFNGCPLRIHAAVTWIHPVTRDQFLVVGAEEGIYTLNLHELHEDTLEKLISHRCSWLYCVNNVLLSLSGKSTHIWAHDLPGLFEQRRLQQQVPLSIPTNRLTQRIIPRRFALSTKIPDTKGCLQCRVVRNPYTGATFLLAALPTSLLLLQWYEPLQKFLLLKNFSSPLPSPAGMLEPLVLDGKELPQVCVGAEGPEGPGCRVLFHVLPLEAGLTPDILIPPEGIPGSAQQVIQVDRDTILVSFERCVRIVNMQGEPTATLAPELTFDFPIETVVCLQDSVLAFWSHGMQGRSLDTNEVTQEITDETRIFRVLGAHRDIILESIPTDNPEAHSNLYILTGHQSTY
Series [16] addresses Dual specificity mitogen-activated protein kinase kinase 6 (Homo sapiens) (UniProt P52564). Put plainly: Binding affinity to wild-type human partial length MEK6 (K36 to D334 residues) expressed in bacterial expression system assessed as remaining unbound target protein level at 1000 nM by Kinomescan method relative to control. The method in brief:
as §4

Series [17] addresses Tyrosine-protein kinase Mer (Homo sapiens) (UniProt Q12866). Put plainly: Binding affinity to wild-type human partial length MERTK (R557 to L884 residues) expressed in bacterial expression system assessed as remaining unbound target protein level at 1000 nM by Kinomescan method relative to control. A digest of the protocol: as §4
Series [18] has as its target Cyclin-dependent kinase 15 (Homo sapiens) (UniProt Q96Q40). Put plainly: Binding affinity to wild-type human full length PFTAIRE2 (M1 to W384 residues) expressed in bacterial expression system assessed as remaining unbound target protein level at 1000 nM by Kinomescan method relative to control. A digest of the protocol:
as §2

Series [19] addresses Dual specificity protein kinase TTK (Homo sapiens) (UniProt P33981). Put plainly: Binding affinity to wild-type human partial length TTK (N505 to V798 residues) expressed in bacterial expression system assessed as remaining unbound target protein level at 1000 nM by Kinomescan method relative to control.

The source made the active and inactive calls.

Tyrosine-protein kinase JAK1 (Homo sapiens), sequence (P23458 whole entry, the tested form may be a part): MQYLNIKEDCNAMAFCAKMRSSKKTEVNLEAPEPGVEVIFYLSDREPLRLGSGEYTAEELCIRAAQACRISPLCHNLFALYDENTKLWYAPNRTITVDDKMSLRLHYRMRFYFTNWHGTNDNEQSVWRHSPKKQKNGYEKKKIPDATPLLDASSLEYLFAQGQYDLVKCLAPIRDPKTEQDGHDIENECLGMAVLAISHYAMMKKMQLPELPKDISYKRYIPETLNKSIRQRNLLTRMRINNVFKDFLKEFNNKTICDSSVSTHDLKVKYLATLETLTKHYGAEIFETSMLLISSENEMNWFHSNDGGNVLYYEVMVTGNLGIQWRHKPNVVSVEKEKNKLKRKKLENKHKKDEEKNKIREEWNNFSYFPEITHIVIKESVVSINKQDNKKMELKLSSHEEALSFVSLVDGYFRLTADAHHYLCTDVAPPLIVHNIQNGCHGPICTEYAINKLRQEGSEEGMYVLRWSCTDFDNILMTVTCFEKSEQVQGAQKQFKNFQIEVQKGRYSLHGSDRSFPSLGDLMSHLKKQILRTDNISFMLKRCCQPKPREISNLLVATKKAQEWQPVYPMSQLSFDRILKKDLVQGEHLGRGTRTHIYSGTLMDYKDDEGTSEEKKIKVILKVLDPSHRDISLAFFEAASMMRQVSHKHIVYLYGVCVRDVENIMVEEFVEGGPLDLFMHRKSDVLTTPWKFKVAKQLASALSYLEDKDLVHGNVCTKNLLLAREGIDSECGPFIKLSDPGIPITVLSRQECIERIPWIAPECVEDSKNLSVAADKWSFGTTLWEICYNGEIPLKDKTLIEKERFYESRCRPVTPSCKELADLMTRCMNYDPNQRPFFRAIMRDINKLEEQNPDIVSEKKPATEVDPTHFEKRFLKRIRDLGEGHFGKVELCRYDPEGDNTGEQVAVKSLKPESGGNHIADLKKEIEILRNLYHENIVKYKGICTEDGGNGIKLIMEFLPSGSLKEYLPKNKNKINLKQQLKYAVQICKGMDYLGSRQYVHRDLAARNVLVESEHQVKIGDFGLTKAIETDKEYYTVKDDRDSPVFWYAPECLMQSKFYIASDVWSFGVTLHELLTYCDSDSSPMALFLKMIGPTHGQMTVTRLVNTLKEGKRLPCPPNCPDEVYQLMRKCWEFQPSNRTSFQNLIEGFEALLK
Tyrosine-protein kinase Mer (Homo sapiens), sequence (Q12866 whole entry, the tested form may be a part): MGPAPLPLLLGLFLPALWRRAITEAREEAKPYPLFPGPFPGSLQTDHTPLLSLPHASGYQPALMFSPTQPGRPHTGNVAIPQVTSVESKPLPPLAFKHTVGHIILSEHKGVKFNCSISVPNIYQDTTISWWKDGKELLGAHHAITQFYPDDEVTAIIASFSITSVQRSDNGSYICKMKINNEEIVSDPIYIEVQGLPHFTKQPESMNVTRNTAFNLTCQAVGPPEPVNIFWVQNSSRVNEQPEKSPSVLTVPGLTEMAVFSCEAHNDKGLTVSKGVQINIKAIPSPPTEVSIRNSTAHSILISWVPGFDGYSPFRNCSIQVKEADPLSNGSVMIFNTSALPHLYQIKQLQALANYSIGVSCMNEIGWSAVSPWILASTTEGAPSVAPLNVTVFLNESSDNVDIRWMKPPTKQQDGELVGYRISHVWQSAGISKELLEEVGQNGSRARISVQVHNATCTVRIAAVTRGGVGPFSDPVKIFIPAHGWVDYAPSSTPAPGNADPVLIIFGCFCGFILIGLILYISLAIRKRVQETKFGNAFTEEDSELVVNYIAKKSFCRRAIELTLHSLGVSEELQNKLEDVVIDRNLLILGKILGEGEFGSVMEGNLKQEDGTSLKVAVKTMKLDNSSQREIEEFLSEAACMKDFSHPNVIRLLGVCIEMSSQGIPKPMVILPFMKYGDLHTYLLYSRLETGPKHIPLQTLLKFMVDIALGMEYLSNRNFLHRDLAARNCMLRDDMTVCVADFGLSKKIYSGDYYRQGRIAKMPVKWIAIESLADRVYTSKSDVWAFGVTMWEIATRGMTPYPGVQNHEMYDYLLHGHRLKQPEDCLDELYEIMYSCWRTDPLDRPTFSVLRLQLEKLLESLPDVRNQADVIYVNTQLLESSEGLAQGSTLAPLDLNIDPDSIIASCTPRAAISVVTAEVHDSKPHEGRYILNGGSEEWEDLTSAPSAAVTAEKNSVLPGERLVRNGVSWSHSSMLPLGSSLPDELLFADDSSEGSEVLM
Cyclin-dependent kinase 15 (Homo sapiens), sequence (Q96Q40 whole entry, the tested form may be a part): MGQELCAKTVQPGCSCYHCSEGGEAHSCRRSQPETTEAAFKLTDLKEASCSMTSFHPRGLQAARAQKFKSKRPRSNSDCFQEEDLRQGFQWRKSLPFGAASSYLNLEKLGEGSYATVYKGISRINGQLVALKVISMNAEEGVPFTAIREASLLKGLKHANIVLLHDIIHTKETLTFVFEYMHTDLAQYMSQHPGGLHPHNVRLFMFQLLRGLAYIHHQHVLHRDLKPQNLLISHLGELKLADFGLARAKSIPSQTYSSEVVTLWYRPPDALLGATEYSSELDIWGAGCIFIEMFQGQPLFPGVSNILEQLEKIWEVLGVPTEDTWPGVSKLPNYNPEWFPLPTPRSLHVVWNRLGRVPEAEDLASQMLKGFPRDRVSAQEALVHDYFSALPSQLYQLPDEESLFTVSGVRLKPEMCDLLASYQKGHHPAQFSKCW
Casein kinase I isoform alpha (Homo sapiens), sequence (P48729 2-337 limits assumed): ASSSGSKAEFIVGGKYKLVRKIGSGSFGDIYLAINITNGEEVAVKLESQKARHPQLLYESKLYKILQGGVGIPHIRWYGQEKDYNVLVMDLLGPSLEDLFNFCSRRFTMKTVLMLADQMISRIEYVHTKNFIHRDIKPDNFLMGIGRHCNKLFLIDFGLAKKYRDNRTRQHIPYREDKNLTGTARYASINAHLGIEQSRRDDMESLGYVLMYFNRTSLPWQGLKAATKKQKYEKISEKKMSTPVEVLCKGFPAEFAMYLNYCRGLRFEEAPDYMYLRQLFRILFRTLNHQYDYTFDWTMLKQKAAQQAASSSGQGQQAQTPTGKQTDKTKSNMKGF
Eukaryotic translation initiation factor 2-alpha kinase 1 (Homo sapiens), sequence (Q9BQI3 whole entry, the tested form may be a part): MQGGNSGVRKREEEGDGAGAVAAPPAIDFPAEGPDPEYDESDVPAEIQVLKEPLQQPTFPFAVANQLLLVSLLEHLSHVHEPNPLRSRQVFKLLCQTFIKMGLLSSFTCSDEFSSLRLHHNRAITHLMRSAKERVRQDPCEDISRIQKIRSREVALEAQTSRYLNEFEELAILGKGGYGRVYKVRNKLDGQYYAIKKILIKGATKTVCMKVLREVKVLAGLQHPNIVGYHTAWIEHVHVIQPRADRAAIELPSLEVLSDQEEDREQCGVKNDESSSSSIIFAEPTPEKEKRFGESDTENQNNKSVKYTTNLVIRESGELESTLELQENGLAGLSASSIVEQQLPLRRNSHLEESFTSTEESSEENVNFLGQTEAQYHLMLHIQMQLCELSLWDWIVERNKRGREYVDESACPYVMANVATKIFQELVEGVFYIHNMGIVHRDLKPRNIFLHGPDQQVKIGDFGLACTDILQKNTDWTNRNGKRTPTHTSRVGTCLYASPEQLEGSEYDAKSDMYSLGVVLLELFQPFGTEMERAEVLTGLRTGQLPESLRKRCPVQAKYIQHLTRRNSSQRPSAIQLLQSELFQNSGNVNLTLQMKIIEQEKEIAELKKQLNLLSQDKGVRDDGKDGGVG
Calcium/calmodulin-dependent protein kinase type 1 (Homo sapiens), sequence (Q14012 whole entry, looked up, the tested form may be a part, canonical isoform): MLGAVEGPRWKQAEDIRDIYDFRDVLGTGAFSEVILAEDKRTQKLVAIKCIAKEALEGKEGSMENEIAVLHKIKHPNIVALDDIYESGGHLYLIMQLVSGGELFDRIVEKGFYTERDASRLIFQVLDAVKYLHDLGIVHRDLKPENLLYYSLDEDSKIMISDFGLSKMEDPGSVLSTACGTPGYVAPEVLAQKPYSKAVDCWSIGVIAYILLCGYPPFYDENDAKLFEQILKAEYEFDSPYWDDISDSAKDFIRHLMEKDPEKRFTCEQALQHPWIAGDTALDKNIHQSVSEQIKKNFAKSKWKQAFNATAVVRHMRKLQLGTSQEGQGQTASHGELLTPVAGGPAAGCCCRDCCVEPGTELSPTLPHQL

Regarding `COCCN[C@H]1CC[C@H](Nc2cc(-c3csc(NCC4(C#N)CCOCC4)n3)c(Cl)cn2)CC1`, in series [1], the inhibition result is “inactive”. Also, the Activity entry is “Dose-dependent effect” in the series with MV4-11; 100% in series [3]; 92% in [4]; 89% in series [5]; 99% in series [6]; 97% in series [7]. In addition, the Activity amounted to 97% in [8]; 85% in [9]; 100% in series [10]; 100% in [11]; 78% in series [12]; 57% in series [13]. For the same compound, the Activity worked out at 72% in [14]; 56% in series [15]; 68% in series [16]; 94% in series [17]; 66% in series [18]; 86% in series [19]. Besides, the area under the curve AUC(0-t) (commonly exposure summed from dosing to a finite time, without extrapolation to infinity) in series [2] is 625 ng·h/mL.

The record behind these values is ChEMBL document CHEMBL4261600 (Eur J Med Chem, 2018).
